Results published in ChEMBL document CHEMBL1250555, “Anti-AIDS agents 84. Synthesis and anti-human immunodeficiency virus (HIV) activity of 2'-monomethyl-4-methyl- and 1'-thia-4-methyl-(3'R,4'R)-3',4'-di-O-(S)-camphanoyl-(+)-cis-khellactone (DCK) analogs” (Bioorg Med Chem, 2010).

Tests used:
[1] = Therapeutic index, ratio of IC50 for human H9 cells to EC50 for HIV1 3B; assay type: cell-based; conditions: read-out: TI
Outline: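 Mock-infected H9 cells were run in parallel under the same conditions, and toxicity was measured by XTT. IC50 is the concentration toxic to 50% of the cells. TI = IC50/EC50, where EC50 is 50% suppression of HIV-1 IIIB replication measured by day-6 p24 antigen capture.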

[2] = target: Human immunodeficiency virus type 1 reverse transcriptase (Human immunodeficiency virus 1, UniProt Q72547); test: Inhibition of HIV1 DH012 reverse transcriptase by roche colorimetric assay
Outline: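 HIV-1 DH012 RT activity was measured across a range of test-compound concentrations using a colorimetric RT kit run per the manufacturer's protocol; IC50 taken as the inhibitory concentration.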

[3] = test system: Human immunodeficiency virus 1; test: Antiviral activity against HIV1 IIIB infected in human H9 cells after 6 days by p24 antigen capture assay; conditions: Human immunodeficiency virus 1, H9, 144 h
[4] = test system: Human immunodeficiency virus 1; test: Antiviral activity against HIV1 3B infected in human H9 cells assessed as inhibition of viral replication at up to 100 ug/mL after 6 hrs by p24 antigen based assay; assay type: functional, organism-based; conditions: in the assay text read “after 6 days” for “after 6 hrs”
Outline: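 H9 human T cells (3 × 10^5 cells/mL) infected with HIV-1 IIIB at 125 TCID50. Compounds dissolved in DMSO and screened at final 100, 20, 4 and 0.8 μg/mL, with further dilutions for actives. Medium was replaced on days 1 and 4 post-infection. On day 6 the supernatant p24 antigen was measured by capture assay. EC50 is the concentration suppressing replication by 50%.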

Row | SMILES | selectivity ratio [1] | IC50 [2] | EC50 [3] | EC50 [4]
1 | Cc1cc(=O)oc2c3c(ccc12)O[C@@H](C)[C@H](OC(=O)[C@]12CC[C@](C)(C(=O)O1)C2(C)C)[C@@H]3OC(=O)[C@]12CC[C@](C)(C(=O)O1)C2(C)C | > 706 | 6.7 µM | < 0.04 µM | 
2 | Cc1cc(=O)oc2c3c(ccc12)O[C@H](C)[C@@H](OC(=O)[C@]12CC[C@](C)(C(=O)O1)C2(C)C)[C@H]3OC(=O)[C@]12CC[C@](C)(C(=O)O1)C2(C)C | 17.8 |  | 2.26 µM | 
3 | Cc1cc(=O)oc2c3c(ccc12)O[C@H](C)[C@H](OC(=O)[C@]12CC[C@](C)(C(=O)O1)C2(C)C)[C@@H]3OC(=O)[C@]12CC[C@](C)(C(=O)O1)C2(C)C |  |  |  | Not Active
4 | Cc1cc(=O)oc2c3c(ccc12)S[C@@H](C)[C@@H](OC(=O)[C@]12CC[C@](C)(C(=O)O1)C2(C)C)[C@H]3OC(=O)[C@]12CC[C@](C)(C(=O)O1)C2(C)C | > 1000 |  | < 0.039 µM | 
5 | Cc1cc(=O)oc2c3c(ccc12)S[C@H](C)[C@@H](OC(=O)[C@]12CC[C@](C)(C(=O)O1)C2(C)C)[C@H]3OC(=O)[C@]12CC[C@](C)(C(=O)O1)C2(C)C |  |  |  | Not Active
6 | Cc1cc(=O)oc2c3c(ccc12)S[C@H](C)[C@H](OC(=O)[C@]12CC[C@](C)(C(=O)O1)C2(C)C)[C@@H]3OC(=O)[C@]12CC[C@](C)(C(=O)O1)C2(C)C | 31.1 |  | 1.26 µM | 
7 | Cc1cc(=O)oc2c3c(ccc12)[S+]([O-])[C@@H](C)C(OC(=O)C12CCC(C)(C(=O)O1)C2(C)C)C3OC(=O)C12CCC(C)(C(=O)O1)C2(C)C (some centres undefined) |  |  |  | Not Active
8 | Cc1cc(=O)oc2c3c(ccc12)[S+]([O-])[C@H](C)[C@H](OC(=O)[C@]12CC[C@](C)(C(=O)O1)C2(C)C)[C@@H]3OC(=O)[C@]12CC[C@](C)(C(=O)O1)C2(C)C (some centres undefined) | 1.57 |  | 24.4 µM | 
9 | Cc1cc(=O)oc2c3c(ccc12)S(=O)(=O)[C@@H](C)C(OC(=O)C12CCC(C)(C(=O)O1)C2(C)C)C3OC(=O)C12CCC(C)(C(=O)O1)C2(C)C (some centres undefined) | 11.1 |  | 3.37 µM | 
10 | Cc1cc(=O)oc2c3c(ccc12)OC(C)(C)[C@H](OC(=O)[C@]12CC[C@](C)(C(=O)O1)C2(C)C)[C@@H]3OC(=O)[C@]12CC[C@](C)(C(=O)O1)C2(C)C | 301 | 10.4 µM | 0.126 µM | 
11 | Cc1cc(=O)oc2c3c(ccc12)OC[C@H](OC(=O)[C@]12CC[C@](C)(C(=O)O1)C2(C)C)[C@@H]3OC(=O)[C@]12CC[C@](C)(C(=O)O1)C2(C)C | 2.54 |  | 16.2 µM | 
12 | Cc1cc(=O)oc2c3c(ccc12)SC[C@H](OC(=O)[C@]12CC[C@](C)(C(=O)O1)C2(C)C)[C@@H]3OC(=O)[C@]12CC[C@](C)(C(=O)O1)C2(C)C | 40.6 |  | 0.99 µM | 
13 | Cc1cn([C@H]2C[C@H](N=[N+]=[N-])[C@@H](CO)O2)c(=O)[nH]c1=O [ZIDOVUDINE] |  |  | 0.01 µM | 
